Tests used:
Assay type in all cases: functional
[1] = Growth inhibition of human BT549 cells at 10 uM after 48 hrs by SRB assay relative to control; settings: BT-549, 48 h, read-out: GI
In short: (§1)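 NCI 60-cell-line panel, nine tumor subpanels; compounds tested at a single dose of 10 μM in the primary screen.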

[2] = Growth inhibition of human KM12 cells at 10 uM after 48 hrs by SRB assay relative to control; settings: KM12, 48 h, read-out: GI; in short: as §1
[3] = Growth inhibition of human HCC2998 cells at 10 uM after 48 hrs by SRB assay relative to control; settings: HCC 2998, 48 h, read-out: GI; in short: as §1
[4] = Growth inhibition of human HOP92 cells at 10 uM after 48 hrs by SRB assay relative to control; settings: HOP-92, 48 h, read-out: GI; in short: as §1
[5] = Growth inhibition of human SN12C cells at 10 uM after 48 hrs by SRB assay relative to control; settings: read-out: GI
In short: (§2)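 Primary screen across the full NCI 60 human tumour cell line panel, which covers nine tumour subpanels. A single dose of 10 μM was applied to each line, and growth was recorded for each cell line.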

[6] = Growth inhibition of human UO31 cells at 10 uM after 48 hrs by SRB assay relative to control; settings: UO-31, 48 h, read-out: GI; in short: as §2
[7] = Growth inhibition of human SK-MEL-28 cells at 10 uM after 48 hrs by SRB assay relative to control; settings: SK-MEL-28, 48 h, read-out: GI; in short: as §2
[8] = Growth inhibition of human ACHN cells at 10 uM after 48 hrs by SRB assay relative to control; settings: read-out: GI; in short: as §1
[9] = Growth inhibition of human HCT116 cells at 10 uM after 48 hrs by SRB assay relative to control; settings: HCT-116, 48 h, read-out: GI; in short: as §1
[10] = Growth inhibition of human 786-0 cells at 10 uM after 48 hrs by SRB assay relative to control; settings: 786-0, 48 h, read-out: GI; in short: as §1
[11] = Growth inhibition of human HOP62 cells at 10 uM after 48 hrs by SRB assay relative to control; settings: HOP-62, 48 h, read-out: GI; in short: as §1
[12] = Growth inhibition of human MALME-3M cells at 10 uM after 48 hrs by SRB assay relative to control; settings: read-out: GI; in short: as §1
[13] = Growth inhibition of human MDA-MB-468 cells at 10 uM after 48 hrs by SRB assay relative to control; settings: MDA-MB-468, 48 h, read-out: GI; in short: as §1
[14] = Growth inhibition of human M14 cells at 10 uM after 48 hrs by SRB assay relative to control; settings: M14, 48 h, read-out: GI; in short: as §1
[15] = Growth inhibition of human NCI-H460 cells at 10 uM after 48 hrs by SRB assay relative to control; settings: NCI-H460, 48 h, read-out: GI; in short: as §1
[16] = Growth inhibition of human UACC257 cells at 10 uM after 48 hrs by SRB assay relative to control; settings: UACC-257, 48 h, read-out: GI; in short: as §2
[17] = Growth inhibition of human A498 cells at 10 uM after 48 hrs by SRB assay relative to control; settings: A498, 48 h, read-out: GI; in short: as §1
[18] = Growth inhibition of human A549 cells at 10 uM after 48 hrs by SRB assay relative to control; settings: A549, 48 h, read-out: GI; in short: as §1
[19] = Growth inhibition of human PC3 cells at 10 uM after 48 hrs by SRB assay relative to control; settings: PC-3, 48 h, read-out: GI; in short: as §1
[20] = Growth inhibition of human RPMI8226 cells at 10 uM after 48 hrs by SRB assay relative to control; settings: RPMI-8226, 48 h, read-out: GI; in short: as §1
[21] = Growth inhibition of human SNB75 cells at 10 uM after 48 hrs by SRB assay relative to control; settings: SNB-75, 48 h, read-out: GI; in short: as §2
[22] = Growth inhibition of human IGROV1 cells at 10 uM after 48 hrs by SRB assay relative to control; settings: IGROV-1, 48 h, read-out: GI; in short: as §1
[23] = Growth inhibition of human SW620 cells at 10 uM after 48 hrs by SRB assay relative to control; settings: SW-620, 48 h, read-out: GI; in short: as §2
[24] = Growth inhibition of human HT-29 cells at 10 uM after 48 hrs by SRB assay relative to control; settings: HT-29, 48 h, read-out: GI; in short: as §1
[25] = Growth inhibition of human HCT15 cells at 10 uM after 48 hrs by SRB assay relative to control; settings: HCT-15, 48 h, read-out: GI; in short: as §1
[26] = Growth inhibition of human SK-MEL-2 cells at 10 uM after 48 hrs by SRB assay relative to control; settings: SK-MEL-2, 48 h, read-out: GI; in short: as §2
[27] = Growth inhibition of human OVCAR5 cells at 10 uM after 48 hrs by SRB assay relative to control; settings: OVCAR-5, 48 h, read-out: GI; in short: as §1
[28] = Growth inhibition of human SR cells at 10 uM after 48 hrs by SRB assay relative to control; settings: read-out: GI; in short: as §2
[29] = Growth inhibition of human Caki1 cells at 10 uM after 48 hrs by SRB assay relative to control; settings: CAKI-1, 48 h, read-out: GI; in short: as §1

Compound | inhibition of growth at 10 µM [1] [%] | inhibition of growth at 10 µM [2] [%] | inhibition of growth at 10 µM [3] [%] | inhibition of growth at 10 µM [4] [%] | inhibition of growth at 10 µM [5] [%] | inhibition of growth at 10 µM [6] [%] | inhibition of growth at 10 µM [7] [%] | inhibition of growth at 10 µM [8] [%] | inhibition of growth at 10 µM [9] [%] | inhibition of growth at 10 µM [10] [%] | inhibition of growth at 10 µM [11] [%] | inhibition of growth at 10 µM [12] [%] | inhibition of growth at 10 µM [13] [%] | inhibition of growth at 10 µM [14] [%] | inhibition of growth at 10 µM [15] [%] | inhibition of growth at 10 µM [16] [%] | inhibition of growth at 10 µM [17] [%] | inhibition of growth at 10 µM [18] [%] | inhibition of growth at 10 µM [19] [%] | inhibition of growth at 10 µM [20] [%] | other results
COc1cc(CSc2nc3ccc(Cl)cc3c(=O)n2-c2ccccc2)cc(OC)c1OC | < 10 | 50.2 | 20 | 11.1 | 24 | 52.2 | < 10 | 21.1 | 38.2 | 10.7 | 28 | 23.5 | 42.7 | < 10 | < 10 | 10.3 | 18.3 | 26.1 | 26.8 | < 10 | inhibition of growth at 10 µM [21]: 24.3%; inhibition of growth at 10 µM [22]: 27.5%; inhibition of growth at 10 µM [23]: 20.3%; inhibition of growth at 10 µM [24]: 33%; inhibition of growth at 10 µM [25]: 47.5%; inhibition of growth at 10 µM [26]: 22.5%; inhibition of growth at 10 µM [27]: 15.4%; inhibition of growth at 10 µM [28]: 54.4%; inhibition of growth at 10 µM [29]: 26.1%
COc1ccc(-n2c(SCc3cc(OC)c(OC)c(OC)c3)nc3ccc(Cl)cc3c2=O)cc1 | < 10 | 18.7 | < 10 | 42.9 | 18.3 | 52.1 | < 10 | 16.4 | 33.3 | < 10 | < 10 | < 10 | 13.4 | < 10 | 10.3 | 11.2 | 49.1 | 20.2 | 37.7 | 33.8 | inhibition of growth at 10 µM [21]: < 10%; inhibition of growth at 10 µM [22]: 16.3%; inhibition of growth at 10 µM [23]: < 10%; inhibition of growth at 10 µM [24]: 17%; inhibition of growth at 10 µM [25]: 19.3%; inhibition of growth at 10 µM [26]: < 10%; inhibition of growth at 10 µM [27]: 10.5%; inhibition of growth at 10 µM [28]: < 10%; inhibition of growth at 10 µM [29]: 33%
